{
  "source": "paper PMC6585414",
  "about": "(Infection and Drug Resistance, 2019)",
  "key": {"[1]": {"assay": "Serum biochemical factors after intraperitoneal injection", "format": "in vivo, mouse", "conditions": "blood 48 h after the injection, mean ± standard deviation", "procedure,_shortened": "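Mice given PBS (control) or peptide at 50 or 100 μg/mouse by single ip injection (100 μL/mouse). Blood (0.2 mL) drawn 48 h later and serum GPT, GOT, total bilirubin and uric acid quantified. Five mice per group. Data shown as mean ± SD, compared by ANOVA, p<0.05 taken as significant.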"}, "[2]": {"tested_on": "human embryonic kidney cells (HEK-293)", "assay": "MTT cytotoxicity assay", "format": "cell-based", "conditions": "1.56–50 μg/mL, 48 h, 37°C, in words (Figure 6)", "procedure,_shortened": "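HEK-293 cells seeded fresh at 1×10^5 cells/well, exposed to twofold serial peptide dilutions (1.56–50 μg/mL) at 37°C in 5% CO2 for 48 h. MTT (5 mg/mL stock, 10 μL) then added for 4 h. Formazan dissolved in 100% DMSO, absorbance read at 575 nm, percentage viable cells derived. Triplicate, three independent repeats, mean ± SD.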"}},
  "note": "No end group written: not given here.",
  "data": [
    {"substance": "FFHHIFRGAVHVGKTIHRLVTG-NH2 [I9A-piscidin-1]", "values": [
      {"measurement": "Serum level of GOT", "setting": "[1]; 50 μg/mouse ip", "value": "8.96±1.12", "unit": "U/L"},
      {"measurement": "Serum level of GPT", "setting": "[1]; 50 μg/mouse ip", "value": "6.67±0.47", "unit": "U/L"},
      {"measurement": "Serum level of TBIL", "setting": "[1]; 50 μg/mouse ip", "value": "0.21 ± 0.06", "unit": "mg/dL"},
      {"measurement": "Serum level of UA", "setting": "[1]; 50 μg/mouse ip", "value": "0.42 ± 0.07", "unit": "mg/dL"},
      {"measurement": "Serum level of GOT", "setting": "[1]; 100 μg/mouse ip", "value": "10.86±1.07", "unit": "U/L"},
      {"measurement": "Serum level of GPT", "setting": "[1]; 100 μg/mouse ip", "value": "7.17±0.37", "unit": "U/L"},
      {"measurement": "Serum level of TBIL", "setting": "[1]; 100 μg/mouse ip", "value": "0.51 ± 0.09", "unit": "mg/dL"},
      {"measurement": "Serum level of UA", "setting": "[1]; 100 μg/mouse ip", "value": "0.87 ± 0.09", "unit": "mg/dL"}
    ]},
    {"substance": "FFHHIFRGIVHVGKTAHRLVTG-NH2 [I16A-piscidin-1]", "values": [
      {"measurement": "Serum level of GOT", "setting": "[1]; 50 μg/mouse ip", "value": "9.22±0.90", "unit": "U/L"},
      {"measurement": "Serum level of GPT", "setting": "[1]; 50 μg/mouse ip", "value": "5.92±1.10", "unit": "U/L"},
      {"measurement": "Serum level of TBIL", "setting": "[1]; 50 μg/mouse ip", "value": "0.20 ± 0.04", "unit": "mg/dL"},
      {"measurement": "Serum level of UA", "setting": "[1]; 50 μg/mouse ip", "value": "0.39 ± 0.12", "unit": "mg/dL"},
      {"measurement": "Serum level of GOT", "setting": "[1]; 100 μg/mouse ip", "value": "11.08±0.94", "unit": "U/L"},
      {"measurement": "Serum level of GPT", "setting": "[1]; 100 μg/mouse ip", "value": "7.33±1.10", "unit": "U/L"},
      {"measurement": "Serum level of TBIL", "setting": "[1]; 100 μg/mouse ip", "value": "0.53 ± 0.08", "unit": "mg/dL"},
      {"measurement": "Serum level of UA", "setting": "[1]; 100 μg/mouse ip", "value": "0.77 ± 0.14", "unit": "mg/dL"}
    ]},
    {"substance": "FFHHIFRGIVHVGKTIHRLVTG-NH2 [Piscidin-1, reference compound]", "values": [
      {"measurement": "Serum level of GOT", "setting": "[1]; 50 μg/mouse ip", "value": "9.48±1.06", "unit": "U/L"},
      {"measurement": "Serum level of GPT", "setting": "[1]; 50 μg/mouse ip", "value": "5.83±0.52", "unit": "U/L"},
      {"measurement": "Serum level of TBIL", "setting": "[1]; 50 μg/mouse ip", "value": "0.19 ± 0.04", "unit": "mg/dL"},
      {"measurement": "Serum level of UA", "setting": "[1]; 50 μg/mouse ip", "value": "0.45 ± 0.06", "unit": "mg/dL"},
      {"measurement": "Serum level of GOT", "setting": "[1]; 100 μg/mouse ip", "value": "10.64±0.97", "unit": "U/L"},
      {"measurement": "Serum level of GPT", "setting": "[1]; 100 μg/mouse ip", "value": "4.62±0.42", "unit": "U/L"},
      {"measurement": "Serum level of TBIL", "setting": "[1]; 100 μg/mouse ip", "value": "0.27 ± 0.07", "unit": "mg/dL"},
      {"measurement": "Serum level of UA", "setting": "[1]; 100 μg/mouse ip", "value": "0.53 ± 0.08", "unit": "mg/dL"},
      {"measurement": "Cytotoxic activity against HEK-293", "setting": "[2]", "value": "highest cytotoxic activity"}
    ]},
    {"substance": "FFHHIFRGIVHVGKTKHRLVTG-NH2 [I16K-piscidin-1]", "values": [
      {"measurement": "Serum level of GOT", "setting": "[1]; 50 μg/mouse ip", "value": "8.88±0.86", "unit": "U/L"},
      {"measurement": "Serum level of GPT", "setting": "[1]; 50 μg/mouse ip", "value": "6.43±0.86", "unit": "U/L"},
      {"measurement": "Serum level of TBIL", "setting": "[1]; 50 μg/mouse ip", "value": "0.20 ± 0.05", "unit": "mg/dL"},
      {"measurement": "Serum level of UA", "setting": "[1]; 50 μg/mouse ip", "value": "0.41 ± 0.11", "unit": "mg/dL"},
      {"measurement": "Serum level of GOT", "setting": "[1]; 100 μg/mouse ip", "value": "8.53±1.15", "unit": "U/L"},
      {"measurement": "Cytotoxic activity against HEK-293", "setting": "[2]", "value": "lowest activity against HEK-293 cells compared to other peptides"}
    ]},
    {"substance": "FFHHIFRGKVHVGKTIHRLVTG-NH2 [I9K-piscidin-1]", "values": [
      {"measurement": "Serum level of GOT", "setting": "[1]; 50 μg/mouse ip", "value": "9.27±0.78", "unit": "U/L"},
      {"measurement": "Serum level of GPT", "setting": "[1]; 50 μg/mouse ip", "value": "6.26±0.22", "unit": "U/L"},
      {"measurement": "Serum level of TBIL", "setting": "[1]; 50 μg/mouse ip", "value": "0.18 ± 0.07", "unit": "mg/dL"},
      {"measurement": "Serum level of UA", "setting": "[1]; 50 μg/mouse ip", "value": "0.43 ± 0.05", "unit": "mg/dL"},
      {"measurement": "Serum level of GOT", "setting": "[1]; 100 μg/mouse ip", "value": "10.32±0.88", "unit": "U/L"},
      {"measurement": "Serum level of GPT", "setting": "[1]; 100 μg/mouse ip", "value": "6.86±0.82", "unit": "U/L"},
      {"measurement": "Serum level of TBIL", "setting": "[1]; 100 μg/mouse ip", "value": "0.48 ± 0.10", "unit": "mg/dL"},
      {"measurement": "Serum level of UA", "setting": "[1]; 100 μg/mouse ip", "value": "0.81 ± 0.07", "unit": "mg/dL"}
    ]}
  ]
}
